Data from ChEMBL document CHEMBL4706701, “Synthesis and biological activity of selenopsammaplin A and its analogues as antitumor agents with DOT1L inhibitory activity” (Bioorg Med Chem, 2021).
The source made the active and inactive calls. The rule behind the calls is not given here.

Key:
HCT-116 = assay: Cytotoxicity against human HCT-116 cells assessed as reduction in cell viability by SRB assay; assay type: functional, cell-based
Summary of the method: (§1)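 Cells seeded in 96-well plates and exposed to compounds for the stated times. Zero-day controls were incubated 30 min. Cells were fixed and stained with 0.4% SRB in 1% acetic acid, and bound dye was dissolved in 10 mM Tris (pH 10.0). A515 was read, and IC50 was calculated by non-linear regression.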

MDA-MB-231 [1] = assay: Cytotoxicity against human MDA-MB-231 cells assessed as reduction in cell viability by SRB assay; assay type: functional, cell-based; summary of the method: as §1
SNU-638 = assay: Cytotoxicity against human SNU-638 cells assessed as reduction in cell viability by SRB assay; assay type: functional, cell-based; summary of the method: as §1
[2] = Selectivity ratio of IC50 for human MCF-10A cells to IC50 for human MDA-MB-231 cells; assay type: toxicity; settings: MCF-10A cells versus MDA-MB-231 cells, read-out: Ratio IC50
[3] = Selectivity ratio of IC50 for human MCF-10A cells to IC50 for human SNU-638 cells
Summary of the method: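 Cytotoxicity by SRB assay: cells seeded in 96-well plates and treated with compounds; fixed, stained with 0.4% SRB in 1% acetic acid, dye dissolved in 10 mM Tris (pH 10.0), absorbance read at 515 nm. IC50 by non-linear regression, means of at least three experiments; ratio of MCF10A IC50 to cancer-line IC50.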

[4] = molecular target: Histone-lysine N-methyltransferase, H3 lysine-79 specific (Homo sapiens) (UniProt Q8TEK3); assay: Inhibition of DOT1L in human MDA-MB-231 cells assessed as down regulation of H3K79me2 expression at 200 nM by Western blot analysis; assay type: cell-based
Sequence of Histone-lysine N-methyltransferase, H3 lysine-79 specific (Homo sapiens) (Q8TEK3 whole entry, looked up): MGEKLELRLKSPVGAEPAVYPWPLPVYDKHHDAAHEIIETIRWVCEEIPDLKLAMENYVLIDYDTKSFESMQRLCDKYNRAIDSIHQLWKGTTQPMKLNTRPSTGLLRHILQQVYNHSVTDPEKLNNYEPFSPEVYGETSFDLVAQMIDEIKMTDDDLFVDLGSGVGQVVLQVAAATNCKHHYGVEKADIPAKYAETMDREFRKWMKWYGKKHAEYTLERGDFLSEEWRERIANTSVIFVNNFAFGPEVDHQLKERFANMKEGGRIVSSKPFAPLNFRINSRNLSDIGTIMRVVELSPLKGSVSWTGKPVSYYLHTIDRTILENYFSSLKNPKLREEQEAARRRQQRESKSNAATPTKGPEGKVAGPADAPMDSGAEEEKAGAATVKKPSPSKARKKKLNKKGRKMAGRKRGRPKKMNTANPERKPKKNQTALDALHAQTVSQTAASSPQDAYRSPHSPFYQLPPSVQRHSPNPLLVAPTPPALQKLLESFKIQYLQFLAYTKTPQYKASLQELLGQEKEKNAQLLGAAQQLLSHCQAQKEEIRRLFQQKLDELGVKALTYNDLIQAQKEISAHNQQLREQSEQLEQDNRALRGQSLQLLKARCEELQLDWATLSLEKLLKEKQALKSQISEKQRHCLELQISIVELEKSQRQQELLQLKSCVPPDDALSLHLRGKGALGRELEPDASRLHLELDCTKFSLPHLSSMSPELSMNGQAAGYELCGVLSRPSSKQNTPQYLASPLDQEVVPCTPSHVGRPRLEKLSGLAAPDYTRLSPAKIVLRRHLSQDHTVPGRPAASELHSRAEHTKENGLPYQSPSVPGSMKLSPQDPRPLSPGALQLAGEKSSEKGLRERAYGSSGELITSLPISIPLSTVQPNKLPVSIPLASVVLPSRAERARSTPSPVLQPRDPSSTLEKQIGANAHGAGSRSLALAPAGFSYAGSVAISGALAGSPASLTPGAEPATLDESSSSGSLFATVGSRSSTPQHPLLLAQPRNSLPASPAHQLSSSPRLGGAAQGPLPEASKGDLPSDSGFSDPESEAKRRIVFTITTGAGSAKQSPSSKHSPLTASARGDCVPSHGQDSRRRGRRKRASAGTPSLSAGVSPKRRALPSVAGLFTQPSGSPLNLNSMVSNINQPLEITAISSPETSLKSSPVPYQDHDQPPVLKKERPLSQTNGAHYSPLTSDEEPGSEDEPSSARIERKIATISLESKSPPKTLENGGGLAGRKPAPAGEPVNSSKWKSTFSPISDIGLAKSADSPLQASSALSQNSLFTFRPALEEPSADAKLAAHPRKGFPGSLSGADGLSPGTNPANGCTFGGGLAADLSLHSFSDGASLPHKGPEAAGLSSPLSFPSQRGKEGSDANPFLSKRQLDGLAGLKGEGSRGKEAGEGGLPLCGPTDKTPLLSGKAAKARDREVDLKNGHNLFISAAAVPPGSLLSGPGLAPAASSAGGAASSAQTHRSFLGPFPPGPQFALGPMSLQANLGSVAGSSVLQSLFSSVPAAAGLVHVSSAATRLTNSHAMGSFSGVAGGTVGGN
Summary of the method: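 MDA-MB-231 lysates were made in 2× SDS sample buffer with vanadate and fluoride. 5-20 μg protein was run on 8–15% SDS-PAGE and blotted to PVDF. Membranes were blocked in 5% BSA, probed for H3K79me2 with total histone H3, and detected by ECL. Mean ± SD (n = 3), representative of three separate experiments.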

[5] = molecular target: Histone-lysine N-methyltransferase, H3 lysine-79 specific (Homo sapiens) (UniProt Q8TEK3); assay: Inhibition of DOT1L in human MDA-MB-231 cells assessed as effect on histone H3 methylation at 50 to 200 nM by Western blot analysis; assay type: cell-based; settings: dose 50-200 nM
Summary of the method: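 MDA-MB-231 cell lysates in 2× SDS buffer, protein by BCA; 5–20 μg on 8–15% SDS-PAGE, transferred to PVDF, BSA-blocked and probed with antibodies to H3K4me2, H3K27me2, H3K36me2, H3K79me2 and total histone H3; ECL detection. Mean ± SD (n = 3), three separate experiments.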

MDA-MB-231 [6] = assay: Down regulation of CDH2 mRNA expression in human MDA-MB-231 cells at 50 to 200 nM measured after 24 hrs by RT-PCR analysis; assay type: functional, cell-based; settings: dose 50-200 nM
MDA-MB-231 [7] = assay: Down regulation of ZEB1 mRNA expression in human MDA-MB-231 cells at 50 to 200 nM measured after 24 hrs by RT-PCR analysis; assay type: functional, cell-based; settings: dose 50-200 nM
MDA-MB-231 [8] = assay: Down regulation of CDH2 expression in human MDA-MB-231 cells at 50 to 200 nM measured after 48 hrs by Western blot analysis; assay type: functional, cell-based; settings: dose 50-200 nM
Summary of the method: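 MDA-MB-231 cells exposed to compound for 48 h; lysates in 2× SDS sample buffer with orthovanadate and NaF, protein by BCA. 5–20 μg resolved on 8–15% SDS-PAGE, PVDF, BSA block, probed for E-cadherin, N-cadherin, ZEB1, vimentin; ECL detection, β-actin internal control, band densitometry. Mean ± SD (n = 3), three experiments.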

MDA-MB-231 [9] = assay: Antitumor activity against human MDA-MB-231 cells xenografted in BALB/c nu mouse assessed as tumor growth inhibition at 15 mg/kg, ip administered thrice per week for 38 days by caliper method relative to control; assay type: functional; settings: MDA-MB-231, ip, 912 h, time 38 day, read-out: TGI
Summary of the method: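 Female BALB/c-nu mice (5–6 wk) given 1 × 10⁷ luciferase-expressing MDA-MB-231 cells in 50:50 DMEM/Matrigel into the fourth fat pad; randomized after 10 days (six per group). Dosed ip in EtOH/Cremophor/saline (5:5:90) three times weekly for 38 days. Tumor L, W, H measured by caliper, volume = LWH/2; body weight weekly; tumors excised and weighed at termination.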

[10] = Toxicity in human MDA-MB-231 cells xenografted BALB/c nu mouse at 5 to 15 mg/kg, ip administered thrice per week for 38 days; assay type: organism-based; settings: in vivo, 912 h, dose 5-15 mg/kg, time 38 day
Summary of the method: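 Female BALB/c-nu mice, 5–6 weeks old, received 1 × 10⁷ luciferase-expressing MDA-MB-231 cells in 50:50 DMEM/Matrigel into the fourth fat pad. At day 10, mice were randomized into groups of six. Dosing was i.p. three times weekly for 38 days, in vehicle EtOH/Cremophor/saline 5:5:90. Body weight was recorded weekly, and toxicity was judged by lethality and weight loss.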

MDA-MB-231 [11] = assay: Antimetastatic activity against human MDA-MB-231 cells xenografted in BALB/c nu mouse assessed as reduction in luciferase signal in tumor site at 5 to 15 mg/kg, ip administered thrice per week for 38 days measured 1 week post last dose by luciferase based imaging analysis; assay type: functional, organism-based; settings: dose 5-15 mg/kg, time 45.0 day
Summary of the method: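 Orthotopic luciferase-expressing MDA-MB-231 model in female BALB/c-nu mice, ip dosing in EtOH/Cremophor/saline (5:5:90) three times weekly for 38 days. One week later anesthetized mice imaged by IVIS 15 min after D-luciferin (150 mg/kg in PBS); lungs and other organs then excised and imaged ex vivo.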

MDA-MB-231 [12] = assay: Antimetastatic activity against human MDA-MB-231 cells xenografted in BALB/c nu mouse assessed as reduction in metastatic cells in lung tissue at 5 to 15 mg/kg, ip administered thrice per week for 38 days measured 1 week post last dose by H and E staining based immunohistochemical analysis; assay type: functional, organism-based; settings: dose 5-15 mg/kg, time 45.0 day
Summary of the method: (§2)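 Tumors and lungs from orthotopic MDA-MB-231/Luc nude mice (ip dosing three times weekly, 38 days) fixed in 4% PFA, paraffin-embedded, sectioned, antigen-retrieved. Lungs H&E-stained for metastatic cells; tumor sections immunostained for Ki67, H3K79me2, E-cadherin, vimentin with HRP detection, hematoxylin counterstain, imaged at 200×.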

MDA-MB-231 [13] = assay: Antimetastatic activity against human MDA-MB-231 cells xenografted in ip dosed BALB/c nu mouse assessed as down regulation of vimentin expression in tumor tissue administered thrice per week for 38 days measured 1 week post last dose by Western blot analysis; assay type: functional, organism-based; settings: dose 5-15 mg/kg, time 45.0 day
Summary of the method: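 Frozen tumor portions from the orthotopic MDA-MB-231 nude mouse study homogenized in complete lysis buffer; protein by Bradford assay. Western blotting for H3K79me2, E-cadherin and vimentin, β-actin internal control, band intensities semi-quantified; three separate experiments.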

MDA-MB-231 [14] = assay: Antimetastatic activity against human MDA-MB-231 cells xenografted in BALB/c nu mouse assessed as down regulation of vimentin expression in tumor tissue at 5 to 15 mg/kg, ip administered thrice per week for 38 days measured 1 week post last dose by H and E staining based immunohistochemical analysis; assay type: functional, organism-based; settings: dose 5-15 mg/kg, time 45.0 day; summary of the method: as §2
MDA-MB-231 [15] = assay: Antimetastatic activity against human MDA-MB-231 cells xenografted in BALB/c nu mouse assessed as up regulation of E-cadherin expression in tumor tissue at 5 to 15 mg/kg, ip administered thrice per week for 38 days measured 1 week post last dose by H and E staining based immunohistochemical analysis; assay type: functional, organism-based; settings: dose 5-15 mg/kg, time 45.0 day; summary of the method: as §2

Question: Which IC50 (HCT-116) does the source give for `O=C(NCC[Se][Se]CCNC(=O)/C(Cc1ccccc1)=N/O)/C(Cc1ccccc1)=N/O` here?
Answer: Its IC50 is 90 nM.

Question: And the IC50 (MDA-MB-231 [1])?
Answer: Its IC50 is 60 nM.

Question: And the IC50 (SNU-638)?
Answer: Its IC50 is 50 nM.

Question: And the selectivity ratio [2]?
Answer: The selectivity ratio was over 100.

Question: What about the “Ratio IC50” value [3] of the same compound?
Answer: The value was over 100.

Question: What about the “H3K79me2 downregulation (active/not active)” value [4] of the same compound?
Answer: Its value is “Active”.

Question: What about the inhibition [5] of the same compound?
Answer: The inhibition was “Active”.

Question: And the Activity (MDA-MB-231 [6])?
Answer: Its Activity is “Active”.

Question: And the Activity (MDA-MB-231 [7])?
Answer: Its Activity is “Active”.

Question: What about the Activity (MDA-MB-231 [8]) of the same compound?
Answer: Its Activity is “Active”.

Question: And the inhibition in vivo at 15 mg/kg (MDA-MB-231 [9])?
Answer: The inhibition in vivo at 15 mg/kg was 55.1%.

Question: And the Activity [10]?
Answer: The Activity was “Non-Toxic”.

Question: What about the Activity (MDA-MB-231 [11]) of the same compound?
Answer: The Activity was “Active”.

Question: What about the Activity (MDA-MB-231 [12]) of the same compound?
Answer: The Activity was “Active”.

Question: What about the Activity (MDA-MB-231 [13]) of the same compound?
Answer: Its Activity is “Dose-dependent effect”.

Question: And the Activity (MDA-MB-231 [14])?
Answer: The Activity was “Active”.

Question: And the Activity (MDA-MB-231 [15])?
Answer: Its Activity is “Active”.
